Results published in PMC8892239 (EFSA Journal, 2022).
Converted amounts (≈) assume the structure as drawn. Where two headings read alike, the source gives them in different places.

Tests used:
[1] = Stability of EQ in a vitamin/mineral premixture; type: physicochemical; settings: premixture with 5% EQ
[2] = Stability of EQ in complete feed for chickens for fattening; type: physicochemical; settings: 50, 150 or 500 mg EQ/kg feed
[3] = test system: weaned piglets; experiment: Tolerance study in weaned piglets; type: in vivo
Procedure, shortened: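 128 piglets (Pietrain × crossbred, both sexes) entered the study at 28 days old and 8.1 kg. They were housed four per pen (two males, two females) in 32 pens and acclimatised for 6 days. Four mash diets were fed: 0, 50, 150 or 300 mg/kg feed, with eight replicate pens per diet.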

[4] = test system: Atlantic salmon; experiment: Tolerance study in Atlantic salmon; type: in vivo, Salmo salar L.
[5] = Residues of EQ and metabolites/TPs in piglet tissues; type: in vivo; settings: piglets
[6] = Residues of EQ and metabolites/TPs in cattle tissues; type: in vivo; settings: for concentration at 42 days: Holstein, bovine, oral, 50 mg EQ/kg complete feed; for residue in muscle, highest value: LOQs as above
[7] = Residues of EQ and EQDM in fish flesh; type: in vivo; settings: Atlantic salmon, oral, 50 mg EQ/kg feed
Procedure, shortened: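 Flesh was sampled from 15 fish per group after 90 days of feeding. The parent compound and its dimer were quantified by HPLC with fluorescence detection.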

[8] = test system: terrestrial plants; experiment: Seedling emergence and seedling growth test, OECD 208, three plant species; type: in vivo, Avena sativa, Brassica napus, Pisum sativum
Procedure, shortened: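 Soil was spiked with the test compound; measured concentrations were checked against nominal. From 50% emergence in controls, emergence, survival and visible phytotoxicity were recorded weekly for 21 days. At the end, emergence, survival, shoot fresh weight and visible damage were recorded. Effect concentrations were derived from dose–response curves.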

[9] = test system: Daphnia magna; experiment: 48-h semi-static acute toxicity test, OECD 202; type: in vivo; settings: read-out: 48h EC50 (immobilization)
[10] = test system: Daphnia magna; experiment: 21-day semi-static reproduction test; type: in vivo
[11] = test system: Caenorhabditis elegans; experiment: Sediment toxicity test, ISO 10872, 96 h; type: in vivo
Procedure, shortened: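 GLP sediment test with Caenorhabditis elegans per ISO 10872. Sediment levels were 25.6, 64, 160, 400 and 1,000 mg/kg sediment DW, with four replicates per control and per concentration. Fertility, reproduction and growth were read 96 h after the nematodes were added.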

[12] = test system: Skeletonema pseudocostatum; experiment: Marine algal growth inhibition test, ISO 10253:2016; type: in vivo; settings: read-out: ErC50
Procedure, shortened: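 Test concentrations were measured analytically at 0 and 72 h. Endpoints were expressed on the geometric mean of the measured concentrations. An EC50 was also predicted from the initially measured concentrations.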

[13] = test system: Pacific oyster Crassostrea gigas; experiment: 24-h embryo-larval developmental test; type: in vivo; settings: initially measured concentrations
[14] = Risk characterisation
Procedure, shortened: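 For each compartment, a PNEC was derived by dividing the NOEC (or EC10 where indicated) by an assessment factor. Risk was expressed as the PEC/PNEC ratio.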

[15] = Oxygen bomb method, feed for sows
[16] = test system: Beagle dogs; settings: ref EFSA FEEDAP Panel, 2015, cited from earlier work
[17] = cited from earlier work; for Water solubility: ref EFSA, 2010
[18] = at 25°C; ref EFSA, 2010; cited from earlier work
[19] = at 22°C; ref EFSA, 2010; cited from earlier work
[20] = 5,000 mg/kg feed (EQ4), 90 days
[21] = 10,000 mg/kg feed (EQ5), 90 days
[22] = control feed (0 mg EQ/kg), 42 days, mean ± SD, LOQs as above

## CCOc1ccc2c(c1)C(C)=CC(C)(C)N2 [EQ, 6‐ethoxy‐1,2‐dihydro‐2,2,4‐trimethylquinoline]
[1]; 90 days at 25°C, 60% RH
  EQ disappeared: About 50%
[1]; at 40°C
  time to a similar (about 50%) decline of EQ: 8 days
[2]; after 90 days at 40°C, 75% RH
  EQ losses: about 80%
[2]; after 90 days, ambient conditions
  EQ losses: 30–50%
[3]; 50, 150 or 300 mg/kg feed, 42 days
  zootechnical parameters: not different from those of the control group
[3]; maximum use level 50 mg ethoxyquin/kg feed
  margin of safety: at least six
[4]; 5,000 mg/kg feed (EQ4)
  condition factor: 1.3 g/mL
  daily feed intake: 2.9 g/fish per day
  specific growth rate: 0.8 % bw per day
  total feed intake: 255 g/fish
[4]; [20]
  bw gain: 276 g
  final bw: 537 g
[4]; 10,000 mg/kg feed (EQ5)
  condition factor: 1.1 g/mL
  daily feed intake: 1.1 g/fish per day
  final salmon length: 29 cm
  specific growth rate: 0.1 % bw per day
  total feed intake: 100 g/fish
[4]; [21]
  bw gain: 38 g
  final bw: 301 g
[4]; up to 10,000 mg/kg feed, 90 days
  mortality: No fish died
[5]; control feed (0 mg EQ/kg), 42 days, mean ± SD, LOQs 1.5 to 2 µg EQ, EQDM, metabolite A/kg, 0.5 µg EQI/kg
  residue in kidney: ˂ LOQ^( ^b ^)
[5]; [22]
  residue in muscle: ˂ LOQ
  residue in subcutaneous fat: ˂ LOQ
[5]; feed with 50 mg EQ/kg for 42 days, LOQs 1.5 to 2 µg EQ, EQDM, metabolite A/kg, 0.5 µg EQI/kg
  residue in muscle: ˂ LOQ
[6]; kidney, residue in kidney, highest value, cattle, 50 mg EQ/kg complete feed for 42 days, LOQs 1.5–2 µg EQ, EQDM, metabolite A/kg, 0.5–1 µg EQI, DHEQ/kg
  concentration at 42 days: 19.9 ng/g
[6]; liver
  concentration at 42 days: 34 ng/g
[6]; cattle, 50 mg EQ/kg complete feed for 42 days
  residue in muscle, highest value: ˂ LOQ
[6]; cattle, control (0 mg EQ/kg feed), 42 days
  residue in muscle, highest value: ˂ LOQ
[7]
  concentration at 90 days: 40 ng/g
[8]; all species tested
  concentration with statistically significant effects on shoot fresh weight: 111 mg test item/kg soil DW
[8]; lowest calculated, 21 days
  EC10: 55.8 mg test item/kg soil DW
[8]; shoot fresh weight, 21 days
  lowest calculated EC50: 155 mg test item/kg soil DW
[9]
  EC50: 2.48 µg/mL (≈ 11.4 µM)
[10]; as used in risk characterisation
  EC10: 0.06 µg/mL (≈ 0.276 µM)
[10]; nominal concentrations, 95% confidence interval 46.9–76.0
  21-day EC10 (number of offspring per introduced and survived parent): 0.0597 µg/mL
[11]
  EC10 for fertility and growth: > 1,000 mg/kg sediment DW
  EC10 for reproduction: 727 mg/kg sediment DW
  NOEC for fertility, reproduction and growth: 400 mg/kg sediment DW
[12]
  EC50: 3.3 µg/mL (≈ 15.2 µM)
[13]
  24-h NOEC (development): 2.9 mg/L
[14]
  PEC/PNEC, fish farmed in land-based systems: 0.10
  PEC/PNEC, freshwater sediment: 0.02
  PEC/PNEC, marine sediment: 1,550
  PEC/PNEC, terrestrial compartment (earthworm): 0.03
[14]; AF 10
  PNEC, freshwater sediment: 12,500 μg/kg
  PNEC, terrestrial compartment (earthworm): 17,100 μg/kg
[14]; AF 50
  PNEC, freshwater compartment: 1.2 µg/L
[14]; EQ used in terrestrial animals
  PEC/PNEC, freshwater compartment: 5
[14]; equilibrium partitioning approach, AF 1,000
  PNECsed, marine sediment: 70.8 µg/kg
[15]; 25 mg ethoxyquin/kg feed (EQ25)
  protection factor: 1.50
[15]; 50 mg ethoxyquin/kg feed (EQ50)
  protection factor: 1.78
[16]; dogs, based on hepatocellular necrosis
  lowest NOAEL: 2 mg/kg bw per day
[16]
  maximum potentially safe concentration in feeds for dogs: 11 mg/kg complete feed
[17]; pH 5, 20°C
  Water solubility: 101 µg/mL
[17]; pH 7, 20°C
  Water solubility: 60 µg/mL
[17]; pH 7
  Solubility at pH 7 (input for PEC): 60 mg/L
[17]; pH 9, 20°C
  Water solubility: 70 µg/mL
[18]
  Vapour pressure: 3.46 × 10^–2 at 25 °C Pa
[19]
  Dissociation constant: 4.56 at 22 °C
